According to ChEMBL document CHEMBL1926649, “New cholesterol esterase inhibitors based on rhodanine and thiazolidinedione scaffolds” (Bioorg Med Chem, 2011):

Experiments:
[1] = Inhibition of pig pancreatic cholesterol esterase preincubated for 5 mins by spectrophotometry; design: species or system Sus scrofa
In short: (§1)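 Porcine CEase in 100 mM sodium phosphate, 100 mM NaCl, pH 7.0, with 6 mM taurocholate (final), 3% acetonitrile, 3% DMSO. Inhibitor pre-mixed with 200 µM pNPB for 5 min at 25 °C. Reaction started with enzyme (10 ng/mL final), A405 followed for 6 min. Rates taken from linear steady-state turnover. Duplicates at five inhibitor concentrations. Residual activity at infinite [I] and IC50 come from non-linear regression of rate versus [I].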

Acetylcholinesterase = Acetylcholinesterase (Electrophorus electricus, UniProt O42275); assay: Inhibition of Electrophorus electricus acetylcholinesterase preincubated for 15 mins by spectrophotometry
Sus scrofa [2] = species: Sus scrofa; assay: Inhibition of pig pancreatic cholesterol esterase assessed as residual enzyme activity at infinite compound concentration preincubated for 5 mins by spectrophotometry; in short: as §1
[3] = Mixed inhibition of pig pancreatic cholesterol esterase preincubated for 5 mins by specific velocity plot analysis; design: species or system Sus scrofa
In short: (§2)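 Porcine CEase, pNPB hydrolysis read at 405 nm, 25 °C, pH 7.0 phosphate/NaCl buffer with 6 mM taurocholate. Quadruplicates covered five inhibitor levels (2–10 µM) crossed with five substrate levels (100–300 µM), after a 5 min preincubation. The uninhibited rate at 200 µM substrate was set to 100%. Ki, α and β come from replots of specific velocity using σ/[1+σ], with σ = [S]/Km and a separately determined Km.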

Sus scrofa [4] = species: Sus scrofa; assay: Ratio of binding affinity to free pig pancreatic cholesterol esterase to binding affinity to substrate-bound pig pancreatic cholesterol esterase; in short: as §2
[5] = Selectivity ratio of IC50 for Electrophorus electricus acetylcholinesterase to IC50 for pig cholesterol esterase
In short: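 IC50 ratio taken between two assays. AChE: E. electricus enzyme, 15 min preincubation, ATCh 500 µM with DTNB, read at 412 nm, pH 7.3. Porcine CEase: 10 ng/mL, 5 min preincubation of inhibitor with substrate, pNPB 200 µM with taurocholate 6 mM, read at 405 nm, pH 7.0.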

Sequence of Acetylcholinesterase (O42275 whole entry): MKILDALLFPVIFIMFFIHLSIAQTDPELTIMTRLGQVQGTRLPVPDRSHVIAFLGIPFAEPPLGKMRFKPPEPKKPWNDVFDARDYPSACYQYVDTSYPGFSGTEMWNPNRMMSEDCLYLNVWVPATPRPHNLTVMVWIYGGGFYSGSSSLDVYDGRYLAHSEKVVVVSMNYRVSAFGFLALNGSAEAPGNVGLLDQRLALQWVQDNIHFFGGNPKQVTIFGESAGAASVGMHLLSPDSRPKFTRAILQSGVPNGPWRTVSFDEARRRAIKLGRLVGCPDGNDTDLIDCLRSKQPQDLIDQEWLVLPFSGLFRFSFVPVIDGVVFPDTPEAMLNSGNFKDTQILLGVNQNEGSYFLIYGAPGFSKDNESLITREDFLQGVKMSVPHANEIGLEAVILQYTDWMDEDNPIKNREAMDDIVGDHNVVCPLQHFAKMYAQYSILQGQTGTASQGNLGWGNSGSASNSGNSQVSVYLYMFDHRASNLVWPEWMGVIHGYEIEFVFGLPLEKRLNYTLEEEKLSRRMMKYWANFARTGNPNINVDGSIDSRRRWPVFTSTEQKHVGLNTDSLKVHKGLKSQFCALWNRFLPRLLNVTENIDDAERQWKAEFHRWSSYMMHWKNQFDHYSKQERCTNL

For `CCCc1ccccc1NC(=O)[C@H](C)NC(=O)c1ccc(/C=C2\SC(=O)NC2=O)cc1`, the IC50 [1] was 54 µM and the IC50 (Acetylcholinesterase) was greater than 100 µM.

Work on `CCCc1ccccc1OCC(O)COc1ccc(/C=C2\SC(=S)NC2=O)cc1` (racemic) yielded an IC50 [1] of 1.76 µM, an Activity (Sus scrofa [2]) of 18% and an IC50 (Acetylcholinesterase) of 5.14 µM. For the same compound, the Ki [3] was 1.22 µM and the Ratio (Sus scrofa [4]) was 5.5.

With `CCCc1ccccc1OCC(O)COc1ccc(/C=C2\SC(=O)NC2=O)cc1` (racemic) the IC50 [1] was 5.89 µM, the Activity (Sus scrofa [2]) was 17% and the IC50 (Acetylcholinesterase) was greater than 100 µM. It also gave a Ratio IC50 [5] greater than 15.

For `O=C1NC(=O)/C(=C/c2ccccc2)S1`, the IC50 [1] was greater than 100 µM and the IC50 (Acetylcholinesterase) was greater than 100 µM.

Work on `CCCc1ccccc1NC(=O)[C@H](Cc1ccc(O)cc1)NC(=O)c1ccc(/C=C2\SC(=S)NC2=O)cc1` yielded an IC50 [1] of 14.5 µM and an IC50 (Acetylcholinesterase) of 57 µM.

Compound `CCCc1ccccc1NC(=O)[C@H](Cc1ccccc1)NC(=O)c1ccc(/C=C2\SC(=S)NC2=O)cc1` has an IC50 [1] of 40 µM and an IC50 (Acetylcholinesterase) of 43 µM.

Work on `CCCc1ccccc1NC(=O)[C@H](Cc1ccccc1)NC(=O)c1ccc(/C=C2\SC(=O)NC2=O)cc1` yielded an IC50 [1] of 40 µM and an IC50 (Acetylcholinesterase) of 14 µM.

`CCCc1ccccc1NC(=O)[C@H](COCc1ccccc1)NC(=O)c1ccc(/C=C2\SC(=S)NC2=O)cc1` showed an IC50 [1] of 1.44 µM, an Activity (Sus scrofa [2]) of 25% and an IC50 (Acetylcholinesterase) of 25 µM. For the same compound, the Ratio IC50 [5] was 17.

Work on `CCCc1ccccc1NC(=O)[C@H](CO)NC(=O)c1ccc(/C=C2\SC(=S)NC2=O)cc1` yielded an IC50 [1] of 31 µM and an IC50 (Acetylcholinesterase) greater than 100 µM.

`O=C1NC(=O)/C(=C/c2ccc(C(=O)O)cc2)S1` showed an IC50 [1] greater than 100 µM and an IC50 (Acetylcholinesterase) greater than 100 µM.

With `O=C1NC(=S)S/C1=C\c1ccc(C(=O)O)cc1` the IC50 [1] was greater than 100 µM and the IC50 (Acetylcholinesterase) was greater than 100 µM.

`CCCc1ccccc1NC(=O)[C@H](CO)NC(=O)c1ccc(/C=C2\SC(=O)NC2=O)cc1` showed an IC50 [1] of 5.7 µM, an Activity (Sus scrofa [2]) of 12% and an IC50 (Acetylcholinesterase) greater than 100 µM. The Ratio IC50 [5] was greater than 15.

Compound `CCCc1ccccc1NC(=O)[C@H](COC(C)(C)C)NC(=O)c1ccc(/C=C2\SC(=O)NC2=O)cc1` has an IC50 [1] of 85 µM and an IC50 (Acetylcholinesterase) of 66 µM.

`CCCc1ccccc1NC(=O)[C@H](C)NC(=O)c1ccc(/C=C2\SC(=S)NC2=O)cc1` gave an IC50 [1] of 50 µM and an IC50 (Acetylcholinesterase) greater than 100 µM.

`CCCc1ccccc1NC(=O)[C@H](COC(C)(C)C)NC(=O)c1ccc(/C=C2\SC(=S)NC2=O)cc1` gave an IC50 [1] of 6.07 µM and an IC50 (Acetylcholinesterase) of 21.6 µM.
